Test results: ChEMBL document CHEMBL4689842, “EUbOPEN Chemogenomics Library wave 1” (2021)

System: Fibroblast
Experiment: Multiplex assay against human fibroblast
Format: toxicity, cell-based
Outline: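 Phenotypes for tubulin, mitochondrial mass and membrane permeability are expressed as per cents of healthy-nucleus cells. Cells were stained live at seeding with Hoechst33342, BioTracker Green Microtubule Cytoskeleton Dye, MitoTracker Red and Annexin V Alexa Fluor 680, then imaged after compound addition on a CQ1 microscope at 37°C and 5% CO2. Machine-learning gating in CellPathfinder separated Hoechst high-intensity objects from normal cells, divided normal cells by nuclear state (healthy, pyknosed, fragmented) and divided pyknosed cells into mitotic or apoptotic.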

[1] = 12 h, 1 µM, compound concentration 1 uM, replicate 1
[2] = 12 h, 1 µM, compound concentration 1 uM, replicate 2
[3] = 12 h, 10 µM, compound concentration 10 uM, replicate 1
[4] = 12 h, 10 µM, compound concentration 10 uM, replicate 2
[5] = 24 h, 1 µM, compound concentration 1 uM, replicate 1
[6] = 24 h, 1 µM, compound concentration 1 uM, replicate 2
[7] = 24 h, 10 µM, compound concentration 10 uM, replicate 1
[8] = 24 h, 10 µM, compound concentration 10 uM, replicate 2
[9] = 48 h, 1 µM, compound concentration 1 uM, replicate 1
[10] = 48 h, 1 µM, compound concentration 1 uM, replicate 2
[11] = 48 h, 10 µM, compound concentration 10 uM, replicate 1
[12] = 48 h, 10 µM, compound concentration 10 uM, replicate 2

## Cc1ccc(C(=O)Nc2cccc(C(F)(F)F)c2)cc1Nc1nc(-c2cccnc2)nc2c1cnn2C
[1]
  Population Apoptotic (%): 61%
  Population Fragmented Nuclei (%): 34%
  Population Healthy Nuclei (%): 29%
  Population Hoechst High Intensity Objects (%): 10%
  Population Membrane Permeable-Phenotype (%): 28%
  Population Mitochondria Different-Phenotype (%): 3%
  Population Mitotic Cells (%): 38%
  Population Normal (%): 89%
  Population Pyknosed Nuclei (%): 35%
  Population Tubulin-Different-Phenotype (%): 53%
  Total Cell Count: 122
[2]
  Population Apoptotic (%): 50%
  Population Fragmented Nuclei (%): 14%
  Population Healthy Nuclei (%): 73%
  Population Hoechst High Intensity Objects (%): 3%
  Population Membrane Permeable-Phenotype (%): 6%
  Population Mitochondria Different-Phenotype (%): 25%
  Population Mitotic Cells (%): 50%
  Population Normal (%): 96%
  Population Pyknosed Nuclei (%): 12%
  Population Tubulin-Different-Phenotype (%): 14%
  Total Cell Count: 101
[3]
  Population Apoptotic (%): 65%
  Population Fragmented Nuclei (%): 24%
  Population Healthy Nuclei (%): 33%
  Population Hoechst High Intensity Objects (%): 13%
  Population Membrane Permeable-Phenotype (%): 34%
  Population Mitochondria Different-Phenotype (%): 37%
  Population Mitotic Cells (%): 34%
  Population Normal (%): 86%
  Population Pyknosed Nuclei (%): 41%
  Population Tubulin-Different-Phenotype (%): 88%
  Total Cell Count: 121
[4]
  Population Apoptotic (%): 61%
  Population Fragmented Nuclei (%): 18%
  Population Healthy Nuclei (%): 42%
  Population Hoechst High Intensity Objects (%): 8%
  Population Membrane Permeable-Phenotype (%): 78%
  Population Mitochondria Different-Phenotype (%): 92%
  Population Mitotic Cells (%): 38%
  Population Normal (%): 91%
  Population Pyknosed Nuclei (%): 39%
  Population Tubulin-Different-Phenotype (%): 100%
  Total Cell Count: 66
[5]
  Population Apoptotic (%): 66%
  Population Fragmented Nuclei (%): 40%
  Population Healthy Nuclei (%): 41%
  Population Hoechst High Intensity Objects (%): 14%
  Population Membrane Permeable-Phenotype (%): 19%
  Population Mitochondria Different-Phenotype (%): 5%
  Population Mitotic Cells (%): 33%
  Population Normal (%): 85%
  Population Pyknosed Nuclei (%): 17%
  Population Tubulin-Different-Phenotype (%): 43%
  Total Cell Count: 142
[6]
  Population Apoptotic (%): 27%
  Population Fragmented Nuclei (%): 12%
  Population Healthy Nuclei (%): 72%
  Population Hoechst High Intensity Objects (%): 3%
  Population Membrane Permeable-Phenotype (%): 7%
  Population Mitochondria Different-Phenotype (%): 29%
  Population Mitotic Cells (%): 72%
  Population Normal (%): 96%
  Population Pyknosed Nuclei (%): 14%
  Population Tubulin-Different-Phenotype (%): 16%
  Total Cell Count: 101
[7]
  Population Apoptotic (%): 85%
  Population Fragmented Nuclei (%): 27%
  Population Healthy Nuclei (%): 34%
  Population Hoechst High Intensity Objects (%): 10%
  Population Membrane Permeable-Phenotype (%): 42%
  Population Mitochondria Different-Phenotype (%): 44%
  Population Mitotic Cells (%): 14%
  Population Normal (%): 89%
  Population Pyknosed Nuclei (%): 37%
  Population Tubulin-Different-Phenotype (%): 81%
  Total Cell Count: 124
[8]
  Population Apoptotic (%): 90%
  Population Fragmented Nuclei (%): 26%
  Population Healthy Nuclei (%): 11%
  Population Hoechst High Intensity Objects (%): 20%
  Population Membrane Permeable-Phenotype (%): 100%
  Population Mitochondria Different-Phenotype (%): 75%
  Population Mitotic Cells (%): 9%
  Population Normal (%): 79%
  Population Pyknosed Nuclei (%): 61%
  Population Tubulin-Different-Phenotype (%): 100%
  Total Cell Count: 77
[9]
  Population Apoptotic (%): 42%
  Population Fragmented Nuclei (%): 59%
  Population Healthy Nuclei (%): 36%
  Population Hoechst High Intensity Objects (%): 23%
  Population Membrane Permeable-Phenotype (%): 15%
  Population Mitochondria Different-Phenotype (%): 0%
  Population Mitotic Cells (%): 57%
  Population Normal (%): 76%
  Population Pyknosed Nuclei (%): 4%
  Population Tubulin-Different-Phenotype (%): 59%
  Total Cell Count: 189
[10]
  Population Apoptotic (%): 75%
  Population Fragmented Nuclei (%): 65%
  Population Healthy Nuclei (%): 32%
  Population Hoechst High Intensity Objects (%): 22%
  Population Membrane Permeable-Phenotype (%): 12%
  Population Mitochondria Different-Phenotype (%): 3%
  Population Mitotic Cells (%): 25%
  Population Normal (%): 77%
  Population Pyknosed Nuclei (%): 2%
  Population Tubulin-Different-Phenotype (%): 63%
  Total Cell Count: 231
[11]
  Population Apoptotic (%): 66%
  Population Fragmented Nuclei (%): 45%
  Population Healthy Nuclei (%): 38%
  Population Hoechst High Intensity Objects (%): 21%
  Population Membrane Permeable-Phenotype (%): 40%
  Population Mitochondria Different-Phenotype (%): 18%
  Population Mitotic Cells (%): 33%
  Population Normal (%): 78%
  Population Pyknosed Nuclei (%): 16%
  Population Tubulin-Different-Phenotype (%): 88%
  Total Cell Count: 165
[12]
  Population Apoptotic (%): 60%
  Population Fragmented Nuclei (%): 56%
  Population Hoechst High Intensity Objects (%): 25%
  Population Membrane Permeable-Phenotype (%): 14%
  Population Mitochondria Different-Phenotype (%): 64%
  Population Mitotic Cells (%): 40%
  Population Normal (%): 74%
  Population Pyknosed Nuclei (%): 4%
  Population Tubulin-Different-Phenotype (%): 95%
  Total Cell Count: 146
